Results gathered from unrelated publications.
Each line is one published result; the experiments were not run side by side.
BAZ2B bromodomain: Bromodomain adjacent to zinc finger domain protein 2B, bromodomain (BAZ2B, Homo sapiens, UniProt Q9UIF8)
PTGS1: Prostaglandin G/H synthase 1 (PTGS1, Ovis aries, UniProt P05979)
MARK1: Serine/threonine-protein kinase MARK1 (MARK1, Homo sapiens, UniProt Q9P0L2)
SIRT3: NAD-dependent protein deacetylase sirtuin-3, mitochondrial (SIRT3, Homo sapiens, UniProt Q9NTG7)

C[S+]([O-])c1ccc(-c2nc(-c3ccncc3)c(-c3ccc(F)cc3)[nH]2)cc1 (stereo not drawn)
ΔTm (BAZ2B bromodomain; thermal stability; DSF; 10 µM): 0.21 °C

CN(C)C1CCN(CC#Cc2nn(C3CCCC3)c3nc(NCc4ccccc4)ncc23)C1 (stereo not drawn)
inhibition (Activin receptor type-1B (ACVR1B, Homo sapiens, UniProt P36896); enzyme activity; inhibitor; FRET; 1 µM): 5%

CCCCC#CCNC(=O)c1ccccc1SC(C)=O
kinact (PTGS1; enzyme activity; inhibitor): 0.000367 s⁻¹

Cc1nn(CC(F)(F)F)cc1Nc1nccc(NCCCNC(=O)C2CCC2)n1
remaining activity (MARK1; enzyme activity; inhibitor; radiometric; 1 µM): 108%

Cc1cc2c(cc1N1C(=O)c3cccc4c(Cl)ccc(c34)C1=O)n(C)c(=O)n2C
ΔTm (BAZ2B bromodomain; thermal stability; DSF; 10 µM): 0.6 °C

CCCOc1ccc(OC)c(F)c1C(=O)c1ccc(C(=O)N[C@@H]2CNC[C@H]2NC(=O)c2ccc3[nH]ncc3c2)cc1
remaining activity (Serine/threonine-protein kinase MRCK alpha (CDC42BPA, Homo sapiens, UniProt Q5VT25); enzyme activity; inhibitor; 0.1 µM): 66%

Oc1cccc(Nc2nc(-c3ccc(F)cc3F)cs2)c1
inhibition (D(1A) dopamine receptor (DRD1, Homo sapiens, UniProt P21728); cell-free assay; 10 µM): 21.2%

Cc1ccc(C(=O)NCc2ccsc2)cc1C#Cc1cn(C(C)C)c2ncnc(N)c12
activity vs control (Transcription initiation factor TFIID subunit 1-like (TAF1L, Homo sapiens, UniProt Q8IZX4); enzyme activity; inhibitor; 1 µM): 91%

CCCCCc1cc(=O)c2cc(Cl)cc(Br)c2o1
inhibition (SIRT3; enzyme activity; inhibitor; fluorescence; 200 µM): 4.5%

Oc1ccc(-c2nc(-c3ccncc3)c(-c3ccc(F)cc3)[nH]2)cc1
ΔTm (Transcription initiation factor TFIID subunit 1-like, BD1 (TAF1L, Homo sapiens, UniProt Q8IZX4); thermal stability; DSF; 10 µM): 0.17 °C

CCCCCCNC(=O)c1ccccc1SC(C)=O
kinact (PTGS1; enzyme activity; inhibitor; mass spectrometry): 0.0103 s⁻¹

O=C(NCCCNc1nc(Nc2cccc(NC(=O)N3CCCC3)c2)ncc1Br)C1CCC1
remaining activity (Mitogen-activated protein kinase kinase kinase 9 (MAP3K9, Homo sapiens, UniProt P80192); enzyme activity; inhibitor; radiometric; 1 µM): 0%

CCCCC[C@@H]1CC(=O)c2cc(Cl)cc(Br)c2O1
inhibition (SIRT3; enzyme activity; inhibitor; fluorescence; 200 µM): 3.9%

NS(=O)(=O)c1ccc(Nc2nc(-c3ccc(F)cc3)c3ccccc3n2)cc1
remaining binding (Peregrin (BRPF1, Homo sapiens, UniProt P55201); binding; competition with immobilised ligand; 1 µM): 76%

Cc1cnc(Nc2ccc(OCCN3CCCC3)cc2)nc1Nc1cccc(S(=O)(=O)NC(C)(C)C)c1
ΔTm (Transcription initiation factor TFIID subunit 1, BD2 (TAF1, Homo sapiens, UniProt P21675); thermal stability; DSF; 10 µM): 0.28 °C

Cc1nn(CC(F)(F)F)cc1Nc1ncc(C2CC2)c(NCCCNC(=O)C2CCC2)n1
remaining activity (MARK1; enzyme activity; inhibitor; radiometric; 1 µM): 79%

CCCCCC1CC(=O)c2cc(C)cc(C)c2O1 (stereo not drawn)
inhibition (SIRT3; enzyme activity; inhibitor; fluorescence; 200 µM): 2.4%

Nc1ncnc2occ(-c3ccc(NC(=O)Nc4cc(C(F)(F)F)ccc4F)cc3)c12
remaining signal (Mitogen-activated protein kinase kinase kinase 6 (MAP3K6, Homo sapiens, UniProt O95382); cell-free assay; inhibitor; 20 µM): 20%
